# Measured values taken from the M2OR odorant receptor database.
# How the values were obtained:
# Settings in all cases: stereoisomer not certain
# [1] = target: T1, UniProt Q8VGC6
# T1 sequence (whole entry): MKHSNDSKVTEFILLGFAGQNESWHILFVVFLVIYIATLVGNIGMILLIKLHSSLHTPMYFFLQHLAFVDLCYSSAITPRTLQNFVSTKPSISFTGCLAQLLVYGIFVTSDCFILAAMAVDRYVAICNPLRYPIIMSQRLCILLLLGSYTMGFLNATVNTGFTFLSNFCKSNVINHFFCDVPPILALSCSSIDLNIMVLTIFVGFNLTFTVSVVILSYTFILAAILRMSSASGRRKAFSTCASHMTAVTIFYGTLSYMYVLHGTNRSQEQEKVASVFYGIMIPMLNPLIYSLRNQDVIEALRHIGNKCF
# How it was run: (§1)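 Assay methods differ from source to source, frequently being transient luciferase assays in mammalian cell lines. For each receptor–molecule pair, the label responsive (active) applies when the original authors judged the measured signal statistically different from baseline, and non-responsive (inactive) applies otherwise.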
# [2] = target: T2, UniProt Q8VGD7
# T2 sequence (whole entry): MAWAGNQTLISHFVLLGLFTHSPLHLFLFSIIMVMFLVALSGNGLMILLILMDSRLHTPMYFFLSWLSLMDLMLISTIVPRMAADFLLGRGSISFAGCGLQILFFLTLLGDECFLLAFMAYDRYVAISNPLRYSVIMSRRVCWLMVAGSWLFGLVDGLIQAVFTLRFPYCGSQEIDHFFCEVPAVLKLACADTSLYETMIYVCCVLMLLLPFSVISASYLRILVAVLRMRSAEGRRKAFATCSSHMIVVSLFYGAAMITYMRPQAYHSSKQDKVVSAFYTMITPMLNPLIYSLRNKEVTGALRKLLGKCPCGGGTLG
# How it was run: as §1
# [3] = target: T3, UniProt Q8VGH1
# T3 sequence (whole entry): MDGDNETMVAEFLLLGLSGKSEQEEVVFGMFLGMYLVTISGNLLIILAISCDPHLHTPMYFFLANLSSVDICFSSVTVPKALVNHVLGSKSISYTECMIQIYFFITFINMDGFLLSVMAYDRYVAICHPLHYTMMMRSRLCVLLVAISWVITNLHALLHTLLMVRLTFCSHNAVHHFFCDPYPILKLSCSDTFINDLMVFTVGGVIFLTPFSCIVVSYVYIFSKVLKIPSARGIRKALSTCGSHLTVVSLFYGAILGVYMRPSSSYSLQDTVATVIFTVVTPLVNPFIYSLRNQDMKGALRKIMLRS
# How it was run: as §1
# [4] = target: T4, UniProt Q8VGJ1
# T4 sequence (whole entry): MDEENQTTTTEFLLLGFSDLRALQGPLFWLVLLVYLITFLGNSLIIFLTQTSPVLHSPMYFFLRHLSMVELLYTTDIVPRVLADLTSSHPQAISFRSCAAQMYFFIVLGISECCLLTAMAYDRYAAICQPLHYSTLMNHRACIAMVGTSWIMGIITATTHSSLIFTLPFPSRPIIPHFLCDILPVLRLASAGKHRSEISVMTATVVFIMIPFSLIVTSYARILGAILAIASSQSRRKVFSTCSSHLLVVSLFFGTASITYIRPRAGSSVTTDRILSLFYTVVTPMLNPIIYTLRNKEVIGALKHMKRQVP
# How it was run: as §1
# [5] = target: T5, UniProt Q8VGJ3
# T5 sequence (whole entry): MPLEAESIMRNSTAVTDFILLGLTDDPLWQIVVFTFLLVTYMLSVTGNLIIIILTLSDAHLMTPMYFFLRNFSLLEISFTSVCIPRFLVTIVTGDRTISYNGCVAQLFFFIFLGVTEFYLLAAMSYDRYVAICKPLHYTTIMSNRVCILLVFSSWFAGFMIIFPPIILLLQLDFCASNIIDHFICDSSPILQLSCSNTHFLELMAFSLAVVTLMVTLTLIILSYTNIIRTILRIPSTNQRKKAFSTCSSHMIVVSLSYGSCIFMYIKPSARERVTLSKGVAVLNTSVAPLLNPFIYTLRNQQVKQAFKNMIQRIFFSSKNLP
# How it was run: as §1
# [6] = target: T6, UniProt Q8VGJ5
# T6 sequence (whole entry): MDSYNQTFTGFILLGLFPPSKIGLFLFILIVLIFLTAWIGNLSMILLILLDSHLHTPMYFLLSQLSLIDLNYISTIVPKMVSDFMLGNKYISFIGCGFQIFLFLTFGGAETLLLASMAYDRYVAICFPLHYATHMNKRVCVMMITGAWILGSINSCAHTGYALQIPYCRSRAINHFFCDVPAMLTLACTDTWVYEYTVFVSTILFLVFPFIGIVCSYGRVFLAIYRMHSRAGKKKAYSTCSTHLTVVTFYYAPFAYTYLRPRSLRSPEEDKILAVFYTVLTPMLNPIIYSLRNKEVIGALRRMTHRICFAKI
# How it was run: as §1
# [7] = target: T7, UniProt Q8VGL0
# T7 sequence (whole entry): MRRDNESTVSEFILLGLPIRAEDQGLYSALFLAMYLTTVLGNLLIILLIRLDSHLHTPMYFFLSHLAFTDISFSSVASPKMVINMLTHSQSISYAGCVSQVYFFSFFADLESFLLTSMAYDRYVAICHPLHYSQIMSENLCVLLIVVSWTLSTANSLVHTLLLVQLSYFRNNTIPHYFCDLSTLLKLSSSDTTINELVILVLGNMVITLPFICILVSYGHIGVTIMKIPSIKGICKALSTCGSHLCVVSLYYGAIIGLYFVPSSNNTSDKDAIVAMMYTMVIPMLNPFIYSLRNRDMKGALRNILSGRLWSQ
# How it was run: as §1
# [8] = target: T8, UniProt Q8VGL7
# T8 sequence (whole entry): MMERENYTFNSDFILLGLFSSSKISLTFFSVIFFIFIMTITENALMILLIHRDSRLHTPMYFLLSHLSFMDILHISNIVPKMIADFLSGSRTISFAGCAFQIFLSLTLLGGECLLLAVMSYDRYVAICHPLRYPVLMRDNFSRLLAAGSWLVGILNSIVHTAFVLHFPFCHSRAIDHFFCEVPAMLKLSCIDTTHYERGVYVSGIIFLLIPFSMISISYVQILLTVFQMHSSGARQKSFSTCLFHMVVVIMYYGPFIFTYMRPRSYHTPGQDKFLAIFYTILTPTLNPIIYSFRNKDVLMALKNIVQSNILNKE
# How it was run: as §1
# [9] = target: T9, UniProt Q8VGM2
# T9 sequence (whole entry): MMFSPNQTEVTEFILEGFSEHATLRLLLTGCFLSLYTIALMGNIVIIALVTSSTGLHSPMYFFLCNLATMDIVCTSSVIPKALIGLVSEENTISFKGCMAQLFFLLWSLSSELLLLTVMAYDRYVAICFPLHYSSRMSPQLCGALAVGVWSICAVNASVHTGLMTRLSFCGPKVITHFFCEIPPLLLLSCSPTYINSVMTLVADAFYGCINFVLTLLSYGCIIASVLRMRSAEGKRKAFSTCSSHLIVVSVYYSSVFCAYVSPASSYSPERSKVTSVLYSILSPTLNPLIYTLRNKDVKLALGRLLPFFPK
# How it was run: as §1
# [10] = target: T10, UniProt Q8VGP6
# T10 sequence (whole entry): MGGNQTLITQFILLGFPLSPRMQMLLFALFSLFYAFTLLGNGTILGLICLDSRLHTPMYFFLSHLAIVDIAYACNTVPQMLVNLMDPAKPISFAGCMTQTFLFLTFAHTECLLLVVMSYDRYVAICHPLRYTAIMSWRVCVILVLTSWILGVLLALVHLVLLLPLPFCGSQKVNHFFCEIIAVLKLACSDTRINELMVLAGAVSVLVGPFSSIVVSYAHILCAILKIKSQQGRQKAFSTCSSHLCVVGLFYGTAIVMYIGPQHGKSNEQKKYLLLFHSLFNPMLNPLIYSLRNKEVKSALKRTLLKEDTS
# How it was run: as §1
# [11] = target: T11, UniProt Q8VGQ3
# T11 sequence (whole entry): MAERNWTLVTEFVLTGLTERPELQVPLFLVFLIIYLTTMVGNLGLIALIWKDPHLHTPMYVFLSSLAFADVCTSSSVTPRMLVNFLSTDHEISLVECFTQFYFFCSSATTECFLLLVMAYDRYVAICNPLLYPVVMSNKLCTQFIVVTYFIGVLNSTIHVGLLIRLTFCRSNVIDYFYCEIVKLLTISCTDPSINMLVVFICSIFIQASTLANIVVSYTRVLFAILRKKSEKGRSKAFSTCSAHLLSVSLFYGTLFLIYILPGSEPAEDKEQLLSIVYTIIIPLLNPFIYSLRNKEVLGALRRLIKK
# How it was run: as §1
# [12] = target: T12, UniProt Q8VGT4
# T12 sequence (whole entry): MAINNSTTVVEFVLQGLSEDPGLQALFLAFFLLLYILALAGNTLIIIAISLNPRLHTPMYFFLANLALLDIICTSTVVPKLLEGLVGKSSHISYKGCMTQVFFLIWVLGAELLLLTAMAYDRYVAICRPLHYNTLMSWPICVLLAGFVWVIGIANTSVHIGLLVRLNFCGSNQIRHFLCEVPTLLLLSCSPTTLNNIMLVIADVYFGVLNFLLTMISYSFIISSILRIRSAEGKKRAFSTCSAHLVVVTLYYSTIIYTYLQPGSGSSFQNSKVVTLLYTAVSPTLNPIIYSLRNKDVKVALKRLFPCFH
# How it was run: as §1
# [13] = target: T13, UniProt Q8VGU3
# T13 sequence (whole entry): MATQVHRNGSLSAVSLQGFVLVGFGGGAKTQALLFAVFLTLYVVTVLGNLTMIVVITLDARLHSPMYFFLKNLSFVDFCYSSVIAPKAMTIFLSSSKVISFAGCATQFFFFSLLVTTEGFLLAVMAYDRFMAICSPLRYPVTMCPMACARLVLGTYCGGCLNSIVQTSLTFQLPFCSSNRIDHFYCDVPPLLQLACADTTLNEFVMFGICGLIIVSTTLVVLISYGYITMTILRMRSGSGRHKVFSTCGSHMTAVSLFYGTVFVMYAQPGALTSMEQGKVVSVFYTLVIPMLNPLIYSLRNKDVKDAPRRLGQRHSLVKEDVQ
# How it was run: as §1
# [14] = target: T14, UniProt Q8VGV1
# T14 sequence (whole entry): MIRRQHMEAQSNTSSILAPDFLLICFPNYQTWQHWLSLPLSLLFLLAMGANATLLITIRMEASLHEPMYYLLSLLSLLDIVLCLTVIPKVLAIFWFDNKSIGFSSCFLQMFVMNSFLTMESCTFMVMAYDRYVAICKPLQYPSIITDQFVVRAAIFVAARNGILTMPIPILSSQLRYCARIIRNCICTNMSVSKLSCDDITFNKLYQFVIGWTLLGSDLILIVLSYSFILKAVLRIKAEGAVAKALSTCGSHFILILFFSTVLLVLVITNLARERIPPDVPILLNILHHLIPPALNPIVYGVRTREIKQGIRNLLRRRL
# How it was run: as §1
# [15] = target: T15, UniProt Q8VGV7
# T15 sequence (whole entry): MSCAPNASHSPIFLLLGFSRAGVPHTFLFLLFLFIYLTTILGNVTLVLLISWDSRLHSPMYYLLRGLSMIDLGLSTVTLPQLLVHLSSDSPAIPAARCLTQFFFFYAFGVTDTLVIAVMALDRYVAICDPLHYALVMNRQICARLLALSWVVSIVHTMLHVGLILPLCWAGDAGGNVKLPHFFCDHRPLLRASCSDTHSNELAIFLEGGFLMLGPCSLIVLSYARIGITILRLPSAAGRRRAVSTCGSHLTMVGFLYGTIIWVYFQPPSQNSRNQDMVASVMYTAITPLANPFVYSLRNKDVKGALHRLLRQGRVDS
# How it was run: as §1
# [16] = target: T16, UniProt Q8VGW5
# T16 sequence (whole entry): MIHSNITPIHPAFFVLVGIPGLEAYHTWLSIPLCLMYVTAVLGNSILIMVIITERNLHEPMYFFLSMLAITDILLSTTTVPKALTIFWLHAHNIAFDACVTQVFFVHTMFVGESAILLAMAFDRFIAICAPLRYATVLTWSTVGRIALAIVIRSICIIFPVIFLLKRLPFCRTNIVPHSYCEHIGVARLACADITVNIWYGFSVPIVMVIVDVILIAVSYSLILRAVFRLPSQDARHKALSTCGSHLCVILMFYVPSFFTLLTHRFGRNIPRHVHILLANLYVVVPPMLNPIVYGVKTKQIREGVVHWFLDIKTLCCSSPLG
# How it was run: as §1
# [17] = target: T17, UniProt Q8VGX3
# T17 sequence (whole entry): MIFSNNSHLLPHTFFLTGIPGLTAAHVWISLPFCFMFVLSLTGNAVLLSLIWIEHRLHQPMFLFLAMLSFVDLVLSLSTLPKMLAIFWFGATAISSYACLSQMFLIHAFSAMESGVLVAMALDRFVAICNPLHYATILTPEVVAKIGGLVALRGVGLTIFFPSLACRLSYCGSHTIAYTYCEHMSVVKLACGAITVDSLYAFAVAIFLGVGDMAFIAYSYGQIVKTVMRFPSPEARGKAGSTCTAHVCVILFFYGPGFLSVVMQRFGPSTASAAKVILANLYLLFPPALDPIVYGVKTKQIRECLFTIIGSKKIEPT
# How it was run: as §1
# [18] = target: T18, UniProt Q8VGX5
# T18 sequence (whole entry): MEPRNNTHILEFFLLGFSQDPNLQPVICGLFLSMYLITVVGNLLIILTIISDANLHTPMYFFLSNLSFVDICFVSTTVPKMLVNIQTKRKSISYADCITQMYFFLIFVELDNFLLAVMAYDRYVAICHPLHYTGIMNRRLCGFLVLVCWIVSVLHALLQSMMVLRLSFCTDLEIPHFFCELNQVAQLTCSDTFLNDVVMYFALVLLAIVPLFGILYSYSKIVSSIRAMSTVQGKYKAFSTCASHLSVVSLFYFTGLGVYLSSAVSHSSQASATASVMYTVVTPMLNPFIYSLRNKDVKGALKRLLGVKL
# How it was run: as §1
# [19] = target: UniProt Q8VGE3
# How it was run: as §1
# [20] = target: UniProt Q8VGK6
# How it was run: as §1
# Chain of UniProt Q8VGK6 (Q8VGK6 as listed by the source): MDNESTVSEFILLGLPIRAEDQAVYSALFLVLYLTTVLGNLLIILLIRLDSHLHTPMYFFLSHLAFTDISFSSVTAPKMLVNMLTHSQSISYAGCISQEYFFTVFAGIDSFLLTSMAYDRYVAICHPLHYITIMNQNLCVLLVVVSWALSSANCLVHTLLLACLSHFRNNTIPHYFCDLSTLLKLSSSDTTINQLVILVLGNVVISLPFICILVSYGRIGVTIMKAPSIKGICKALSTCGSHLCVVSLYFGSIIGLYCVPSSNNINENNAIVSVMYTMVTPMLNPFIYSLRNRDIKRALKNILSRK
# Chain of UniProt Q8VGE3 (Q8VGE3 as listed by the source): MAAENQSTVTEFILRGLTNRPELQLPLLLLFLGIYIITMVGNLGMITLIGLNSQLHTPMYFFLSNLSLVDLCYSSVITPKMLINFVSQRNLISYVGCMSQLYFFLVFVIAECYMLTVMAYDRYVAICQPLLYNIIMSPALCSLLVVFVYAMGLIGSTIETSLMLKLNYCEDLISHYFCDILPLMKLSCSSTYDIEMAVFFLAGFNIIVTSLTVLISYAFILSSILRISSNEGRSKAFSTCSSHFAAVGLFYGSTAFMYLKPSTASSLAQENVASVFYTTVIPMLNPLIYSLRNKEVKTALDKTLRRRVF
Compound,odorant receptor agonist call [1],odorant receptor agonist call [2],odorant receptor agonist call [3],odorant receptor agonist call [4],odorant receptor agonist call [5],odorant receptor agonist call [6],odorant receptor agonist call [7],odorant receptor agonist call [8],odorant receptor agonist call [9],odorant receptor agonist call [10],odorant receptor agonist call [11],odorant receptor agonist call [12],odorant receptor agonist call [13],odorant receptor agonist call [14],odorant receptor agonist call [15],odorant receptor agonist call [16],odorant receptor agonist call [17],odorant receptor agonist call [18],odorant receptor agonist call [19],odorant receptor agonist call [20]
C=CCCCCCC,inactive,,,,,,,,,,,,,,,,,,,
CCCCCCCO,active,inactive,inactive,inactive,inactive,active,inactive,inactive,inactive,active,inactive,inactive,inactive,inactive,inactive,inactive,inactive,inactive,,
O=C1CCOc2ccccc21,inactive,active,active,inactive,inactive,active,inactive,active,inactive,inactive,inactive,inactive,inactive,inactive,inactive,,inactive,active,active,active
